The values that follow come from ChEMBL document CHEMBL3244117, “Pyridine derivatives as potent inducers of erythroid differentiation in Friend leukemia cells” (1978).

What all share (assay type): functional, Leukemia cell
The nature of experiment [1]: Induction of erythroid differentiation in DBA/2J mouse Friend erythroleukemia cells assessed as hemoglobin level per 10^7 cells after 3 to 6 days relative to control. Put shortly: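 On day 6, cultures that contained benzidine-positive cells were centrifuged at 350g for 10 min. Cells were washed twice in phosphate-buffered 0.9% NaCl, pH 7.4, then sonicated. Total hemoglobin was measured from absorbance at 515 nm after the lysate was incubated with benzidine, and expressed per 10⁷ cells. Cells had been seeded at 10⁵ cells/mL with compound added at seeding, 37 °C.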

The nature of experiment [2]: Induction of erythroid differentiation in DBA/2J mouse Friend erythroleukemia cells assessed as cell growth after 3 days relative to control. The arrangement: concentration or dose not given beside the values. Put shortly: (§1)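 Cells were seeded at 10⁵ cells/mL with compound added at seeding, in two separate experiments using twofold concentration steps. Incubation was at 37 °C. Cell number was counted with a Coulter counter on day 3, and cell counts were also taken on day 6. Growth is expressed as a percentage of untreated control cultures.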

Experiment [3] in a line: Induction of erythroid differentiation in DBA/2J mouse Friend erythroleukemia cells assessed as cell growth after 6 days relative to control. The arrangement: concentration or dose not given beside the values. In outline:
as §1

Experiment [4] is described as follows: Induction of erythroid differentiation in DBA/2J mouse Friend erythroleukemia cells assessed as benzidine positive cells after 6 days relative to control. The arrangement: concentration or dose not given beside the values. In outline:
(§2)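 Log-phase Friend leukemia cells seeded at 10⁵ cells/mL in DMEM + 10% fetal calf serum, 37 °C, 10% CO₂. Compound added at seeding over a range of concentrations with twofold steps, in two separate experiments. Water-insoluble agents were dissolved in 50% ethanol or acetone. Me₂SO (210 mM) was the positive control. Benzidine-positive cells were scored on day 6 with benzidine peroxide stain.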

Experiment [5] is described as follows: Induction of erythroid differentiation in DBA/2J mouse Friend erythroleukemia cells assessed as concentration required for maximum proportion of benzidine positive cells after 6 days. In outline:
as §2

Structures are written as SMILES. Some results are limits rather than exact numbers.

`CC(=O)Nc1cccnc1`: the Activity stood at 14.4 µg in experiment [1]; 58% in experiment [2]; 95% in experiment [3]; 43% in experiment [4]; 8 mM in experiment [5].
Regarding `CC(=O)Nc1ccccn1`, the Activity came out at 30.6 µg in experiment [1]; 65% in experiment [2]; 95% in experiment [3]; 72% in experiment [4]; 2 mM in experiment [5].
In the case of `Cn1ccccc1=O`, the Activity in experiment [2] is given as 23%; in experiment [3], 95%; in experiment [4], 74%; in experiment [5] it was 2 mM.
Turning to `CC(=O)Nc1cccc(NC(C)=O)n1`, the Activity in experiment [1] came to 8.6 µg; in experiment [2] it was 80%; in experiment [3] it was 95%; in experiment [4], 28%; in experiment [5], 4 mM.
Consider `[O-][n+]1ccc(-c2ccccc2)cc1`, for which the Activity in experiment [1] is below 0.5 µg; in experiment [2], 26%; in experiment [3], 95%; in experiment [4] it was below 1%; in experiment [5], 0.4 mM.
On to `CC(=O)NCc1ccccn1`, for which the Activity in experiment [1] was 30 µg; in experiment [2], 36%; in experiment [3] it was 95%; in experiment [4], 68%; in experiment [5] it was 15 mM.
With `CC(=O)NCCc1ccccn1`, the Activity in experiment [1] worked out at 28 µg; in experiment [2] it was 33%; in experiment [3], 95%; in experiment [4], 60%; in experiment [5] it was 10 mM.
As for `CC(=O)Nc1cc(-c2ccccc2)ccn1`, the Activity in experiment [2] is listed as 21%; in experiment [3] it was 95%; in experiment [4], 8%; in experiment [5], 0.04 mM.
Take `CC(=O)Nc1cccc[n+]1[O-]`: the Activity in experiment [1] was determined as 22.6 µg; in experiment [2], 74%; in experiment [3] it was 95%; in experiment [4], 43%; in experiment [5], 10 mM.
Take `CC(=O)Nc1ccc[n+]([O-])c1`: the Activity in experiment [1] came to 15.6 µg; in experiment [2], 74%; in experiment [3], 95%; in experiment [4], 35%; in experiment [5], 10 mM.
Turning to `CC(=O)Nc1cc(-c2ccccc2)cc[n+]1[O-]`, the Activity in experiment [1] came to 12.2 µg; in experiment [2] it was 17%; in experiment [3], 95%; in experiment [4], 17%; in experiment [5], 1 mM.
For the compound `CC(=O)Nc1cccc(=O)n1C`, the Activity in experiment [1] worked out at 22.2 µg; in experiment [2], 55%; in experiment [3] it was 95%; in experiment [4], 73%; in experiment [5], 16 mM.
For `CC(=O)Nc1ccc(=O)n(C)c1`, the Activity amounted to 33.8 µg in experiment [1]; 91% in experiment [2]; 95% in experiment [3]; 67% in experiment [4]; 2 mM in experiment [5].
As for `CC(=O)Nc1ccc(=O)[nH]c1`, the Activity in experiment [2] was 26%; in experiment [3], 95%; in experiment [4], 16%; in experiment [5] it was 1 mM.
Turning to `CC(=O)Nc1cccc(=O)[nH]1`, the Activity in experiment [2] worked out at 22%; in experiment [3] it was 95%; in experiment [4], 4%; in experiment [5] it was 2 mM.
For the compound `Oc1ccccn1`, the Activity in experiment [2] is on record as 11%; in experiment [3], 95%; in experiment [4], 26%; in experiment [5] it was 8.6 mM.
Consider `C[S+](C)[O-]` [DIMETHYL SULFOXIDE], for which the Activity in experiment [1] was determined as 31.2 µg; in experiment [2], 60%; in experiment [4] it was 80%; in experiment [5] it was 210 mM.
